Laboratory results published in ChEMBL document CHEMBL4627249, “New modification strategy of matrine as Hsp90 inhibitors based on its specific L conformation for cancer treatment” (Bioorg Med Chem, 2020).
Values belong to the molecule of their own block, whether it stands above or below them. The source made the active and inactive calls. The calls are words filed in the database; no cut-off is given here.

How the values were obtained:
HeLa [1] = experiment: Antiproliferative activity against human HeLa cells assessed as reduction in cell viability after 48 hrs by MTT assay; type: functional, cell-based
Method in brief: (§1)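 HepG2 or HeLa cells in DMEM with 10% FBS and 1% penicillin-streptomycin were preincubated 24 h (37 °C, 5% CO2). They were then exposed for 48 h to 1, 5, 10, 20, 50 and 100 µM, diluted in medium from DMSO stocks. MTT (5 mg/mL, 20 µL) was added for 4 h, formazan dissolved in DMSO, and A490 read. Each concentration was run in triplicate. IC50 is the mean from dose-response curves of at least three independent experiments; cisplatin was the positive control.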

HepG2 = experiment: Antiproliferative activity against human HepG2 cells assessed as reduction in cell viability after 48 hrs by MTT assay; type: functional, cell-based; settings: HepG2, 48 h; method in brief: as §1
[2] = molecular target: T1, Heat shock protein HSP90 (Homo sapiens) (UniProt P07900+P08238)
MDA-MB-231 = experiment: Antiproliferative activity against human MDA-MB-231 cells assessed as reduction in cell viability after 48 hrs by MTT assay; type: functional, cell-based; settings: MDA-MB-231, 48 h
HeLa [3] = experiment: Induction of apoptosis in human HeLa cells assessed as necrotic cells at 20 uM after 48 hrs by Annexin V/propidium iodide staining based assay (reference value: 0 %); type: functional
Method in brief: (§2)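 HeLa cells were seeded at 2 × 10^5 per well in six-well plates and left overnight. They were then treated with 5, 10 or 20 µM for 48 h. Annexin V-FITC/PI staining was done with a commercial kit per its instructions. Early and late apoptotic fractions are given as cumulative percentages relative to untreated control.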

HeLa [4] = experiment: Induction of apoptosis in human HeLa cells assessed as early apoptotic cells at 10 uM after 48 hrs by Annexin V/propidium iodide staining based assay (reference value: 3.22 %); type: functional; method in brief: as §2
HeLa [5] = experiment: Induction of apoptosis in human HeLa cells assessed as decrease in protected caspase 3 protein expression after 48 hrs by Western blot analysis; type: functional, cell-based
Method in brief: (§3)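 HeLa cells were treated 48 h with 12.5, 25 or 50 µM, or with DMSO vehicle. Cells were lysed 30 min in RIPA buffer with protease inhibitor cocktail and spun at 12,000 rpm for 15 min at 4 °C. Proteins were run on 6-15% SDS-PAGE and moved to nitrocellulose. Membranes were blocked in 5% non-fat milk in TBS, probed with primary and secondary antibodies, and imaged by chemiluminescence.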

HeLa [6] = experiment: Induction of apoptosis in human HeLa cells assessed as increase in ratio of Bax to Bcl-2 protein expression 12.5 to 50 uM after 48 hrs by Western blot analysis; type: functional, cell-based; method in brief: as §3
[7] = molecular target: T1, Heat shock protein HSP90 (Homo sapiens); experiment: Inhibition of Hsp90 in human Hela cells assessed as down regulation of Hsp90 protein expression at 12.5 uM to 50 uM after 48 hrs by Western blot analysis; type: cell-based; method in brief: as §3
HeLa [8] = experiment: Induction of apoptosis in human HeLa cells assessed as viable cells at 20 uM after 48 hrs by Annexin V/propidium iodide staining based assay (reference value: 95.03 %); type: functional; settings: read-out: Activity; method in brief: as §2
HeLa [9] = experiment: Induction of apoptosis in human HeLa cells assessed as necrotic cells at 10 uM after 48 hrs by Annexin V/propidium iodide staining based assay (reference value: 0 %); type: functional; method in brief: as §2
HeLa [10] = experiment: Induction of apoptosis in human HeLa cells assessed as decrease in Bcl-2 protein expression after 48 hrs by Western blot analysis; type: functional, cell-based; method in brief: as §3
HeLa [11] = experiment: Induction of apoptosis in human HeLa cells assessed as accumulation of […] cells at 5 uM after 48 hrs by Annexin V/propidium iodide staining based assay (reference value: 0 %); type: functional; method in brief: as §2
HeLa [12] = experiment: Induction of apoptosis in human HeLa cells assessed as viable cells at 5 uM after 48 hrs by Annexin V/propidium iodide staining based assay (reference value: 95.03 %); type: functional; settings: read-out: Activity; method in brief: as §2
HeLa [13] = experiment: Induction of apoptosis in human HeLa cells assessed as late apoptotic cells at 5 uM after 48 hrs by Annexin V/propidium iodide staining based assay (reference value: 1.75 %); type: functional; method in brief: as §2
HeLa [14] = experiment: Cell cycle arrest in human HeLa cells assessed as accumulation of cells at G2/M phase at 5 uM after 48 hrs by RNase/PI-staining based flow cytometric analysis (reference value: 11.69 %); type: functional
HeLa [15] = experiment: Induction of apoptosis in human HeLa cells assessed as viable cells at 10 uM after 48 hrs by Annexin V/propidium iodide staining based assay (reference value: 95.03 %); type: functional; settings: read-out: Activity; method in brief: as §2
HeLa [16] = experiment: Induction of apoptosis in human HeLa cells assessed as early apoptotic cells at 5 uM after 48 hrs by Annexin V/propidium iodide staining based assay (reference value: 3.22 %); type: functional; method in brief: as §2
HeLa [17] = experiment: Induction of apoptosis in human HeLa cells assessed as late apoptotic cells at 10 uM after 48 hrs by Annexin V/propidium iodide staining based assay (reference value: 1.75 %); type: functional; method in brief: as §2
HeLa [18] = experiment: Induction of apoptosis in human HeLa cells assessed as late apoptotic cells at 20 uM after 48 hrs by Annexin V/propidium iodide staining based assay (reference value: 1.75 %); type: functional; method in brief: as §2
HeLa [19] = experiment: Cell cycle arrest in human HeLa cells assessed as accumulation of cells at G0/G1 phase at 5 uM after 48 hrs by RNase/PI-staining based flow cytometric analysis (reference value: 71.07 %); type: functional
HeLa [20] = experiment: Cell cycle arrest in human HeLa cells assessed as accumulation of cells at S phase at 20 uM after 48 hrs by RNase/PI-staining based flow cytometric analysis (reference value: 17.24 %); type: functional
HeLa [21] = experiment: Induction of apoptosis in human HeLa cells assessed as increase in cleaved caspase 3 protein expression after 48 hrs by Western blot analysis; type: functional, cell-based; method in brief: as §3
HeLa [22] = experiment: Cell cycle arrest in human HeLa cells assessed as accumulation of cells at G0/G1 phase at 10 uM after 48 hrs by RNase/PI-staining based flow cytometric analysis analysis (reference value: 71.07 %); type: functional
HeLa [23] = experiment: Cell cycle arrest in human HeLa cells assessed as accumulation of cells at S phase after 48 hrs by RNase/PI-staining based flow cytometric analysis; type: functional
HeLa [24] = experiment: Induction of apoptosis in human HeLa cells assessed as increase in Bax protein expression after 48 hrs by Western blot analysis; type: functional, cell-based; method in brief: as §3
HeLa [25] = experiment: Cell cycle arrest in human HeLa cells assessed as accumulation of cells at G0/G1 phase at 20 uM after 48 hrs by RNase/PI-staining based flow cytometric analysis (reference value: 71.07 %); type: functional
HeLa [26] = experiment: Cell cycle arrest in human HeLa cells assessed as accumulation of cells at G2/M phase at 20 uM after 48 hrs by RNase/PI-staining based flow cytometric analysis (reference value: 11.69 %); type: functional
HeLa [27] = experiment: Cell cycle arrest in human HeLa cells assessed as accumulation of cells at S phase at 5 uM after 48 hrs by RNase/PI-staining based flow cytometric analysis (reference value: 17.24 %); type: functional
HeLa [28] = experiment: Cell cycle arrest in human HeLa cells assessed as accumulation of cells at S phase at 10 uM after 48 hrs by RNase/PI-staining based flow cytometric analysis (reference value: 17.24 %); type: functional
HeLa [29] = experiment: Cell cycle arrest in human HeLa cells assessed as accumulation of cells at G2/M phase at 10 uM after 48 hrs by RNase/PI-staining based flow cytometric analysis (reference value: 11.69 %); type: functional
HeLa [30] = experiment: Induction of apoptosis in human HeLa cells assessed as early apoptotic cells at 20 uM after 48 hrs by Annexin V/propidium iodide staining based assay (reference value: 3.22 %); type: functional; method in brief: as §2

SMILES: Nc1c2c(nc3ccc(F)cc13)N1C[C@@H]3CCCN4CCC[C@@H]([C@H]34)[C@H]1CC2
IC50 (HeLa [1]): 18.8 µM
IC50 (HepG2): 13.1 µM
ΔTm [2]: -2.3 °C
IC50 (MDA-MB-231): 37.3 µM

SMILES: Nc1c2c(nc3ccc(C(F)(F)F)cc13)N1C[C@@H]3CCCN4CCC[C@@H]([C@H]34)[C@H]1CC2
Activity (HeLa [3]): 2.62%
Activity (HeLa [4]): 28.57%
Activity (HeLa [5]): Dose-dependent effect
Activity (HeLa [6]): Active
inhibition [7]: Active
viability at 20 µM (HeLa [8]): 38.1%
Activity (HeLa [9]): 4.06%
Activity (HeLa [10]): Dose-dependent effect
Activity (HeLa [11]): 8.79%
viability at 5 µM (HeLa [12]): 72%
Activity (HeLa [13]): 8.79%
Activity (HeLa [14]): 12.83%
viability at 10 µM (HeLa [15]): 50.1%
Activity (HeLa [16]): 17.51%
Activity (HeLa [17]): 17.3%
IC50 (HeLa [1]): 19.6 µM
Activity (HeLa [18]): 21.17%
Activity (HeLa [19]): 65.53%
Activity (HeLa [20]): 40.12%
Activity (HeLa [21]): Dose-dependent effect
Activity (HeLa [22]): 62.47%
IC50 (HepG2): 16.1 µM
Activity (HeLa [23]): Dose-dependent effect
Activity (HeLa [24]): Dose-dependent effect
Activity (HeLa [25]): 56.95%
Activity (HeLa [26]): 2.93%
Activity (HeLa [27]): 21.64%
Activity (HeLa [28]): 26.67%
ΔTm [2]: 10.9 °C
Activity (HeLa [29]): 10.86%
Activity (HeLa [30]): 38.07%
IC50 (MDA-MB-231): 22.1 µM

SMILES: CCOc1ccc(/N=C2\CCC[C@@H]3[C@H]4CCCN5CCC[C@@H](CN23)[C@@H]45)cc1
IC50 (HeLa [1]): > 100 µM
IC50 (HepG2): 97.5 µM
ΔTm [2]: 0 °C
IC50 (MDA-MB-231): > 100 µM

SMILES: Cc1ccc2nc3c(c(N)c2c1)CC[C@@H]1[C@H]2CCCN4CCC[C@@H](CN31)[C@@H]24
IC50 (HeLa [1]): 13.4 µM
IC50 (HepG2): 9.2 µM
ΔTm [2]: -4.27 °C
IC50 (MDA-MB-231): 16.9 µM

SMILES: Nc1c2c(nc3ccc(Br)cc13)N1C[C@@H]3CCCN4CCC[C@@H]([C@H]34)[C@H]1CC2
IC50 (HeLa [1]): 6.9 µM
IC50 (HepG2): 9.7 µM
ΔTm [2]: -7.58 °C
IC50 (MDA-MB-231): 9.7 µM

SMILES: CC(C)c1ccc(/N=C2\CCC[C@@H]3[C@H]4CCCN5CCC[C@@H](CN23)[C@@H]45)cc1
IC50 (HeLa [1]): 93.3 µM
IC50 (HepG2): 96.6 µM
ΔTm [2]: -1.24 °C
IC50 (MDA-MB-231): 77.5 µM

Results, then the molecule that gave them:

IC50 (HeLa [1]): 23.7 µM
IC50 (HepG2): 11 µM
ΔTm [2]: -4.91 °C
IC50 (MDA-MB-231): 24.6 µM
SMILES: c1ccc(-c2ccc(/N=C3\CCC[C@@H]4[C@H]5CCCN6CCC[C@@H](CN34)[C@@H]56)cc2)cc1

IC50 (HeLa [1]): > 100 µM
IC50 (HepG2): > 100 µM
deltaTm [2]: inactive
IC50 (MDA-MB-231): 73.4 µM
SMILES: Clc1ccc(/N=C2\CCC[C@@H]3[C@H]4CCCN5CCC[C@@H](CN23)[C@@H]45)cc1

IC50 (HeLa [1]): > 100 µM
IC50 (HepG2): > 100 µM
ΔTm [2]: -0.57 °C
IC50 (MDA-MB-231): > 100 µM
SMILES: c1ccc(/N=C2\CCC[C@@H]3[C@H]4CCCN5CCC[C@@H](CN23)[C@@H]45)cc1
